≈ marks a conversion by molar mass, not a printed value. Calls of active or inactive are those of the source. No cut-off for these calls is given here.
What was measured:
Staphylococcus aureus = assay: Antibacterial activity against Staphylococcus aureus at 50 ug/mL; format: functional, organism-based
[1] = system: Mycobacterium tuberculosis; assay: Antimycobacterial activity against Mycobacterium tuberculosis H37Ra ATCC 25177 after 4 days by MTT assay; format: functional; settings: H37Ra ATCC 25177, 96 h
In short: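 Inoculum from a frozen bacterial pellet diluted into fresh medium to a final 5×10⁵ CFU/mL, dispensed onto compound in quadruplicate wells. DMSO-only wells served as negative control and rifampicin at 250 ng/mL as positive control. Incubated 4 days at 37 °C, then MTT added for a further 12 h. After subtracting media-only blanks, % inhibition = (1 − Σtest/Σcontrol)×100.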

Candida albicans = assay: Antifungal activity against Candida albicans at 50 ug/mL; format: functional, organism-based
Escherichia coli = assay: Antibacterial activity against Escherichia coli at 50 ug/mL; format: functional, organism-based
Bacillus subtilis = assay: Antibacterial activity against Bacillus subtilis at 50 ug/mL; format: functional, organism-based

Compound | Activity (Staphylococcus aureus) | MIC [1] [mg/L] | Activity (Candida albicans) | Activity (Escherichia coli) | Activity (Bacillus subtilis)
CC(C)/C(=C\C[C@@H](C)[C@H]1CC[C@H]2C3=CC[C@H]4C[C@H](N(C)C)[C@@H](O)C[C@]4(C)[C@H]3CC[C@]12C)CCN(C)C | inactive | 15.8 (≈ 31.7 µM) | Active | inactive | inactive
CC(C)/C(=C\C[C@@H](C)[C@H]1CC[C@H]2C3=CC[C@H]4C[C@H](N(C)C)CC[C@]4(C)[C@H]3CC[C@]12C)CCN(C)C | inactive | 3.6 (≈ 7.46 µM) | Active | inactive | inactive

Reference: ChEMBL document CHEMBL3085745, “Plakinamine M, a steroidal alkaloid from the marine sponge Corticium sp” (2013)
